Many of the other results were omitted from the sample, so hits are more common in it than they were.
T cruzi inh – inhibitors of intracellular T. cruzi growth, primary screen, luminescence, NIH3T3 host cells; T. cruzi beta-gal in NIH3T3, 90 h; AID 1885, 2009; 300,000 tested, 1.4% active; inhibition, % (no concentration beside the values);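 active = mean inhibition across valid replicates above about 55%, limit read from the data; inconclusive = mean below that limit but half or more replicates reach it; inactive = mean below it, under half of replicates reach it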;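 note: signal also drops with host cell toxicity which is not excluded here; 0% = plate median of DMSO wells and 100% = zero luminescence signal; higher percent means less beta-gal luminescence so fewer parasites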
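Assay system: NIH/3T3 fibroblasts plus reporter T. cruzi. Amount: NIH/3T3 cells, 5,000 per well. Buffer or medium: DMEM, 2% fetal bovine serum. Doses: compound pinned at 50 nL/well, DMSO. Schedule: ≥90 h infection period, 3 h prior cell attachment. Signal: luminescent β-galactosidase signal after 60 min lysis. Read-out: parasite load inhibition, %.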
CHOP inh – inhibitors of CHOP promoter induction, primary screen, cell-based, unfolded protein response, luciferase reporter; AID 2732, 2010; 220,000 tested, 3.8% active; CHO-K1 CHOP-promoter luciferase, tunicamycin-induced, 15-18 h; inhibition, % at 10 µM;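 active = compounds that reduced the stress-induced luciferase reporter signal by more than about 70% of percent inhibition, limit read from the data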;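 note: 0% = tunicamycin plus vehicle and 100% = wells without tunicamycin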
Lmaj promast – Leishmania major promastigote growth inhibition, primary screen; Leishmania major promastigotes, resazurin fluorescence viability; inhibition, % at 10 µM; 200,000 tested, 9% active; AID 1063, 2008; in the data active = inhibition above about 50%;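 note: promastigotes grown with compound for 44 hours at 28 °C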
Dynein cargo inh – inhibitors of GR-EGFP nuclear translocation, primary screen, dynein cargo transport inhibitor project, imaging, high-content, 3617.4 mouse cells. test concentration mostly 20 µM; stimulated with dexamethasone, 1 µM; active compounds read low. z-score, hits read low. 220,000 tested, 0.47% active. AID 1381, 2008;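 active = plate z-score of nuclear minus cytoplasmic receptor signal below a set negative limit, without overly bright fluorescence or cell loss, cut at about -3.5 in these data, passing the limit was not always enough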;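 note: z-score of nuclear minus cytoplasmic ring GR-EGFP intensity difference per well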
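Also added: dexamethasone, 1.0 µM final. Medium: tet-free, stripped-serum medium. Detection: fixed, Hoechst-stained cells imaged at 10x for EGFP. Read-out: nuclear-to-cytoplasmic GR-EGFP distribution per well. Times: induction 48 h, compound 1 h, agonist 30 min.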
XBP1 UPR activ – activators of adaptive XBP1 UPR arm, primary screen, cell-based, CHO-XBP1 luciferase reporter, luminescence, uHTS. IRE1-XBP1 UPR activation; percent of tunicamycin response, DMSO as zero. activation, % at 20 µM. 330,000 tested, 0.33% active;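 active = versus positive control, 20 µM dose yields 30% or more activation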;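 note: 100% = tunicamycin at 10 µg/mL and 0% = DMSO only wells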
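Signal: luciferase luminescence; Assay system: CHO-XBP1 luciferase reporter cells; Amount: one thousand reporter cells per well; Dosing: 20 µM single concentration, DMSO 1%; Benchmarks: high control tunicamycin 10 µg/mL final, low control DMSO vehicle only; Schedule: 6 h compound exposure at 37 °C, 5% CO2; Evaluation: percent activation relative to tunicamycin reference.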
CHOP UPR activ – activators of apoptotic CHOP UPR arm, primary screen, cell-based, CHO-CHOP luciferase reporter, luminescence, uHTS | UPR activation; percent of tunicamycin response over DMSO baseline | activation, % at 10 µM | 330,000 tested, 0.34% active | AID 449763, 2010;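 active = at 10 µM dose, activation of 40% or more, normalized to positive control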;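 note: 100% = tunicamycin at 10 µg/mL and 0% = DMSO alone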
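Material: CHO-CHOP cells, stable luciferase reporter of PERK-eIF2a-CHOP signalling; quantity: 500 reporter cells seeded per well; buffer or medium: F12 medium containing 10% fetal bovine serum; compound: one dose, 10 µM in 0.5% DMSO; incubation: 6 h compound treatment, 37 °C; measured by: Steady-Glo luciferase luminescence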
Dynein inh conf – dynein cargo transport inhibitors, GR-EGFP translocation, confirmation, imaging, high-content imaging, GR-EGFP cells; AID 463116, 2010; calls only at 20 µM; 1,000 tested, 69% active; 3617.4 GR-EGFP nuclear translocation imaging, dexamethasone-induced; shares compounds with Dynein cargo inh;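 active = inhibition of receptor movement into the nucleus at or above a set limit in both runs, with normal cell brightness and cell count; inconclusive = limit reached in only one run, brightness and count normal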;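 note: dexamethasone at 1 µM final in well for 30 min; nuclear minus cytoplasmic GR-EGFP mean intensity difference in channel 2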
An asterisk follows results filed as active.

What do the screens show for `COc1ccccc1OC(=O)CCN1c2ccccc2Sc2ccccc21`?
T cruzi inh: 1.1; CHOP inh: 36.9; Lmaj promast: -5.6; Dynein cargo inh: 0.0216; XBP1 UPR activ: -1.6; CHOP UPR activ: 0.1

What do the screens show for `COc1ccc(N/C=C/c2nc(SC)nnc2C)cc1`?
T cruzi inh: 10.2; CHOP inh: 13.5; Lmaj promast: 13.7; Dynein cargo inh: -4.02; XBP1 UPR activ: 5.9; CHOP UPR activ: -0.6; Dynein inh conf: inactive

What do the screens show for `CN(CC1CCCN(CCc2ccc(F)cc2)C1)C(=O)CCC(N)=O` (stereo unspecified)?
T cruzi inh: 3.3; XBP1 UPR activ: -2.4; CHOP UPR activ: 0.5

What do the screens show for `CC(=O)n1cc(N(C(=O)CCl)c2ccc([N+](=O)[O-])cc2)c2ccccc21`?
T cruzi inh: 11.2; CHOP inh: 105.7*; Dynein cargo inh: -5.04*; XBP1 UPR activ: -9.1; CHOP UPR activ: -7.6; Dynein inh conf: active

Results for CCOC(=O)c1ccc(NS(=O)(=O)c2ccc3c(c2)NC(=O)CCS3)cc1 ?
T cruzi inh: -8.2; XBP1 UPR activ: -9.9; CHOP UPR activ: -0.7

Results for COc1ccc(C2=NN(C(=O)c3ccccc3)C(c3ccc(OC)c(OC)c3)C2)c(O)c1 (stereo unspecified) ?
T cruzi inh: 13.4; XBP1 UPR activ: 2.4; CHOP UPR activ: 2.2

Results for CC(C)N(C(=O)CN1C(=O)NC(c2ccccc2)(c2ccccc2)C1=O)C(C)C ?
T cruzi inh: -15.2; XBP1 UPR activ: -3.7; CHOP UPR activ: 0.7

How did CC1CCN(CCCNC(=O)c2ccc3c(Cl)c4c(nc3c2)CCCC4)CC1 do in these assays?
T cruzi inh: 21.5; CHOP inh: 53.9; Dynein cargo inh: -4.96*; XBP1 UPR activ: 2.4; CHOP UPR activ: 0.8; Dynein inh conf: active

How did O=[N+]([O-])c1ccc(Sc2ncccn2)c([N+](=O)[O-])c1 do in these assays?
T cruzi inh: 26.5; CHOP inh: -54.3; Dynein cargo inh: -4.84*; XBP1 UPR activ: -1.0; CHOP UPR activ: 10.4; Dynein inh conf: inactive

How did O=C(COc1ccc(/C=C\[N+](=O)[O-])cc1)N1CCOCC1 do in these assays?
T cruzi inh: -3.6; CHOP inh: 85.1*; Lmaj promast: 25.4; Dynein cargo inh: -5.04*; XBP1 UPR activ: 2.3; CHOP UPR activ: 3.5; Dynein inh conf: active

Results for Oc1c(Cl)cc(Cl)c2c1NCCC2 ?
T cruzi inh: 17.5; CHOP inh: 33.6; Lmaj promast: -6.5; Dynein cargo inh: -4.74*; XBP1 UPR activ: -1.1; CHOP UPR activ: 0.8; Dynein inh conf: inactive

What do the screens show for `CCC(=O)Nc1ccc(C(=O)OCC(=O)c2ccc(C)c([N+](=O)[O-])c2)cc1`?
T cruzi inh: 9.3; CHOP inh: -1.1; Lmaj promast: -5.6; Dynein cargo inh: -0.952; XBP1 UPR activ: 0.4; CHOP UPR activ: 0.4

What do the screens show for `Cn1cc(Br)c(NC(=O)/C=C/C(=O)O)n1`?
T cruzi inh: -0.1; CHOP inh: 10.8; Dynein cargo inh: -6.2*; XBP1 UPR activ: -1.6; CHOP UPR activ: 0.4; Dynein inh conf: active

How did COc1ccc(S(=O)(=O)N2CCC(C(=O)N[C@H](C(=O)NC3CCCC3)C(C)C)CC2)cc1 do in these assays?
T cruzi inh: 8.6; XBP1 UPR activ: -5.5; CHOP UPR activ: 1.1

What do the screens show for `COc1ccc(CN2C(=NC(=O)CCc3ccccc3)SC3CS(=O)(=O)CC32)cc1` (stereo unspecified)?
T cruzi inh: 8.3; XBP1 UPR activ: -2.6; CHOP UPR activ: 4.1

What do the screens show for `COc1cccc(N(C(=O)CCl)C(C(=O)NCCc2ccccc2)c2cccs2)c1` (stereo unspecified)?
T cruzi inh: 30.4; CHOP inh: -2.9; Lmaj promast: 100.2*; Dynein cargo inh: -5.46*; Dynein inh conf: active

Results for Cc1nnc(Sc2cc(NCCCO)c([N+](=O)[O-])c3nonc23)s1 ?
T cruzi inh: 15.7; CHOP inh: -50.8; Lmaj promast: -0.4; Dynein cargo inh: 1.46

How did CCOC(=O)c1c(NC(=O)/C=C/C(=O)O)sc(C)c1-c1ccc(Cl)cc1 do in these assays?
T cruzi inh: 22.7; CHOP inh: -3.6; Lmaj promast: 7.5; Dynein cargo inh: -8.2*; XBP1 UPR activ: -3.3; CHOP UPR activ: 0.3; Dynein inh conf: active

What do the screens show for `CCc1nnc(NC(=O)c2cccnc2SC)s1`?
T cruzi inh: 19.4; CHOP inh: 31.5; Lmaj promast: -4.0; Dynein cargo inh: 0.26; XBP1 UPR activ: -3.3; CHOP UPR activ: -1.2

How did O=C(c1ccc(S(=O)(=O)Cc2cc(F)ccc2F)c([N+](=O)[O-])c1)N1CCCC1 do in these assays?
T cruzi inh: -9.4; CHOP inh: -7.7; Lmaj promast: 17.7; Dynein cargo inh: -4.61*; XBP1 UPR activ: -1.9; CHOP UPR activ: 2.4; Dynein inh conf: active

Results for Cc1ccc(OCC(=O)c2ccc(Cl)s2)c([N+](=O)[O-])n1 ?
T cruzi inh: -2.8; CHOP inh: -49.9; Lmaj promast: -5.7; Dynein cargo inh: -3.85*; XBP1 UPR activ: -0.2; CHOP UPR activ: 6.9; Dynein inh conf: active

How did O=C(CCl)c1ccc2c(c1)CCN2C(=O)C1CC1 do in these assays?
T cruzi inh: 19.0; CHOP inh: 108.9*; Lmaj promast: 100.5*; Dynein cargo inh: -4.81*; XBP1 UPR activ: -10.9; CHOP UPR activ: -9.2; Dynein inh conf: active

Results for C#CC(=O)N(c1ccc(OC)cc1OC)C(C(=O)NC1CCCC1)c1cccs1 (stereo unspecified) ?
T cruzi inh: 16.4; CHOP inh: 107.5*; Lmaj promast: 94.2*; Dynein cargo inh: -4.44*; XBP1 UPR activ: -8.5; CHOP UPR activ: -8.1; Dynein inh conf: active

How did O=C(CCNC(=O)N1CCn2c1nc1ccccc12)NCc1ccccc1 do in these assays?
T cruzi inh: 5.0; XBP1 UPR activ: -3.0; CHOP UPR activ: 5.5

High-throughput results deposited in PubChem by several laboratories.
